Compound activity as filed in PubChem.
The list is not random: actives were taken first. Their share in the collection is about 8.9%.
L major viab = reduces viability of Leishmania major promastigotes; hit rate 9% among 200,000; AID 1063; inhibition, % at 10 µM; resazurin fluorescence viability; in the data active = inhibition above about 50%;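 also: promastigotes grown with compound for 44 hours at 28 °C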
HSV replic up = increases HSV replication in cells | HSV replication augmentation in cells, fold increase | hit rate 0.005% among 220,000 | maximum fold increase; in the data active = maximum fold increase above about 1.5; tested in PC3 cells
MT stabilize HCS = microtubule stabilizers in HeLa cells. HeLa tubulin immunostaining HCS, 24 h; share of cells brighter than vehicle mean+2SD. % tubulin-high responders, % at 10 µM. hit rate 0.83% among 200,000. AID 2205;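 active = plate Z-score above 3 for both tubulin-high and condensed-nucleus cell shares, with cell loss under 80%, at 10 µM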;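 also: anti alpha tubulin signal scored within the nucleus-defined area of each cell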
b-catenin transl = alters nuclear translocation of beta-catenin in HeLa cells; hit rate 0.3% among 190,000; AID 1665; immunofluorescence imaging; nuclear translocation activity, % at 5 µM;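 active = nuclear translocation activity above 50% at 5 µM, with a well cell count of 50 or more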;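 also: per-cell ratio of nuclear to cytoplasmic median beta-catenin stain intensity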
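System: Human HeLa cells, endogenous beta-catenin | Compound dosing: 5 µM primary, 0.02–20 µM confirmation | Timing: 24 h compound exposure at 37°C, 5% CO2 | Measured by: Fluorescence imaging of beta-catenin antibody stain plus DAPI | Read-out basis: % activation of per-cell nuclear versus cytoplasmic median beta-catenin signal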
Dynein cargo inh = blocks dynein driven cargo transport along microtubules; 3617.4 mouse cells, GR-EGFP nuclear translocation imaging; test concentration mostly 20 µM; stimulated with dexamethasone, 1 µM; active compounds read low; z-score, hits read low; hit rate 0.47% among 220,000;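 active = plate z-score of nuclear minus cytoplasmic receptor signal below a set negative limit, without overly bright fluorescence or cell loss, cut at about -3.5 in these data, passing the limit was not always enough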;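 also: z-score of nuclear minus cytoplasmic ring GR-EGFP intensity difference per well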
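Buffer or medium – tet-free medium with charcoal-stripped serum · Signal – automated 10x imaging of fixed Hoechst-stained cells · Also added – dexamethasone agonist, 1.0 µM final, for 30 min · Incubation – induction 48 h, compound 1 h, agonist 30 min · Read-out – GR-EGFP nuclear translocation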
Large screens that a line does not name were inactive.

c1ccc(-c2nc(NCC3CCCO3)c3ccccc3n2)nc1 (stereo not given)	L major viab 100.3
CCN(CC)S(=O)(=O)c1ccc(N2CCOCC2)c(NS(=O)(=O)c2ccc(C(C)C)cc2)c1	none
O=C(CCC(=O)Nc1cccc2ccccc12)N/N=C/c1ccco1	none
CN(C)CCCNc1cc(Cl)c(S(=O)(=O)N2CCCCC2)cc1C(=O)O	none (no result: HSV replic up, b-catenin transl)
Cc1ccccc1OCC(=O)N/N=C/c1cn(C)c2ccccc12	none (no result: L major viab, MT stabilize HCS)
CN(C)CCSc1nc(-c2ccccc2)nc2c1COC(C)(C)C2	none
Cc1[nH]nc2c1C(c1ccc(OC(=O)c3ccco3)cc1)C(C#N)=C(N)O2 (stereo not given)	none (no result: b-catenin transl)
CCO[C@@H]1OC(C(=O)NCc2ccccc2)=C[C@H](C2CC2)[C@H]1CCCO	none
CC(C)(C)c1ccccc1OCC(=O)NCCC(=O)O	L major viab 99
NS(=O)(=O)c1ccc(NC(=O)CCCC(=O)O)cc1	none
Cc1cc(N/N=C/c2ccccc2Cl)nc(NCc2ccccc2)n1	L major viab 86
O=S(=O)(NCC(c1cccnc1)N1CCN(c2ccc(F)cc2)CC1)c1cc(F)ccc1F (stereo not given)	L major viab 95 (no result: b-catenin transl)
O=C(Nc1ccc2c(c1)OCO2)C1Cc2ccccc2CN1S(=O)(=O)c1cccs1 (stereo not given)	L major viab 99
Clc1ccc2nc(-c3ccccc3)c(CN3CCOCC3)n2c1	L major viab 60
CC(=O)c1c(C)[nH]c(C(=O)OCC(=O)N2c3ccccc3NC(=O)C2(C)C)c1C	L major viab 56
Cc1ccc(S(=O)(=O)N(C(=O)c2ccncc2)c2ccc(OC(=O)c3ccncc3)c3ccccc23)cc1	L major viab 98 (no result: HSV replic up)
C=CCn1c(SCC(=O)Nc2ccccc2OC)nnc1-c1ccccn1	MT stabilize HCS 24
CC1=NN(c2ccccc2)C(=O)C1N=Nc1ccc(S(N)(=O)=O)cc1 (stereo not given)	none (no result: L major viab, MT stabilize HCS)
COc1ccc(Cl)cc1C(=O)NNC(=O)c1cccnc1	none
CCCCCCCCNC(C)C(O)c1ccc(SC(C)C)cc1 (stereo not given)	L major viab 100
COc1ccc(-n2c(C)cc(-c3csc(NC(=O)c4ccc(S(=O)(=O)N(C)C)cc4)n3)c2C)cc1	L major viab 63
Cc1nnc(-c2ccccc2)c(=O)n1/N=C/c1c(O)ccc2ccccc12	L major viab 98, HSV replic up inconclusive
O=C(c1cccc(Oc2ccccc2)c1)N1CCN(c2ccccn2)CC1	none
OCC(O)C1OC(Nc2ccc(Cl)cc2)C(O)C1O (stereo not given)	none (no result: L major viab, MT stabilize HCS)
COc1ccc(C2C=C(c3ccccc3)Nc3nnnn32)cc1 (stereo not given)	none
COc1cc(S(=O)(=O)Nc2ccccc2)ccc1NC=O	none
N#Cc1c(N2CCCC2)nc(N)c2c(N)nc(N3CCCC3)cc12	none
CC(=O)c1ccccc1OCCCN1CCCCC1	L major viab 90
CC(C1CCN(Cc2nc(C3CC3)no2)CC1)N1CCOCC1 (stereo not given)	L major viab 78
CN(C)S(=O)(=O)c1ccc(NC(=O)CN2CCC(Cc3ccccc3)CC2)cc1	L major viab 76.0
COc1ccc(CC(=O)NCC(=O)N/N=C/c2ccco2)cc1	none
N#CC(C#N)=c1ccc2c(c1)N1C3=C(CCCC3)CC3CCCCC31N=2 (stereo not given)	L major viab 99
COc1cccc(OC)c1C(=O)NNC(=O)c1cccnc1	none (no result: L major viab, MT stabilize HCS)
S=C(NCc1cccnc1)Nc1ccc(Cl)c(Cl)c1	L major viab 98
OCCN1CCN(CC(O)COc2ccc3ccccc3c2)CC1 (stereo not given)	L major viab 91 (no result: b-catenin transl)
Cc1cc([N+](=O)[O-])nn1CC(=O)c1ccccc1	none
COc1ccc2ccccc2c1/C=N/NC(=S)Nc1cc(S(=O)(=O)N2CCOCC2)ccc1N1CCOCC1	none
CCCNC(=O)C/C(C)=N/NC(=O)COc1ccc(C)cc1Br	none
N#C/C(=C\c1ccc(Cl)cc1)c1nc2ncccc2[nH]1	L major viab 79, MT stabilize HCS 42
COc1ccc(NC(=O)C(C)Sc2nnc3c4c(nc(-c5ccc(OC)cc5)n23)CC(C)(C)OC4)cc1 (stereo not given)	none
COc1ccc(-c2nc(C(N)=O)c3[nH]c(=O)n(-c4cccc(Cl)c4)c3n2)cc1OC	L major viab 60 (no result: HSV replic up, b-catenin transl)
COc1ccc(CN2CCC(N(CCc3ccccc3)Cc3ccccc3)CC2)c(OC)c1	L major viab 94
CCOC(=O)c1c(CN2CCN(c3ccccc3)CC2)oc2ccc(O)cc12	MT stabilize HCS 12.6
O=C(CN(Cc1ccccc1)S(=O)(=O)c1ccccc1)N/N=C/c1ccc2c(c1)OCO2	L major viab 63.3
COc1ccc(N=CC2=C(O)CC(c3ccccc3)CC2=O)c(OC)c1 (stereo not given)	MT stabilize HCS 27 (no result: b-catenin transl)
COc1ccc(/C(C)=N/NC(=S)NCc2ccco2)cc1	none
Cc1nnc2sc(-c3csc4c3CCCC4)nn12	none (no result: b-catenin transl)
Fc1ccc(-c2nnn3c2nc(NCc2ccccc2)c2ccccc23)cc1	none (no result: L major viab, MT stabilize HCS)
CCOc1ccccc1-n1nnnc1SCC(=O)NC(=O)Nc1ccc2c(c1)OCCO2	none
COc1cccc(C2=CC(c3ccccc3)n3nnnc3N2)c1 (stereo not given)	MT stabilize HCS 32 (no result: HSV replic up, b-catenin transl)
O=C(CSc1nc(-c2ccco2)cc(C(F)(F)F)n1)Nc1ccc2c(c1)CCC2	MT stabilize HCS 47
CC(=O)OCCN(Cc1ccccc1)Cc1ccc2c(c1)OCO2	none
COc1ccc(NS(=O)(=O)c2ccc(N3CCOCC3)c(NC(=O)c3ccc(F)cc3)c2)cc1	L major viab 72
COCCOC(=O)C1=C(C)NC(=O)N(C(C)=O)C1c1ccc(Cl)cc1 (stereo not given)	L major viab 88
Cc1cccc(-n2c(SCC(=O)NCc3ccc4c(c3)OCO4)nc3ccccc3c2=O)c1	L major viab 96
CN(C)S(=O)(=O)c1cccc(C(=O)Nc2cc(Cl)ccc2O)c1	none
C[n+]1c2n(c3ccccc31)N=C(c1ccc(Cl)cc1)CS2	L major viab 86
CCOC(=O)c1c(-c2ccco2)csc1NC(=O)CSc1nnc(N)s1	none (no result: HSV replic up)
COc1ccc(/C=N/NC(=S)Nc2cc(S(=O)(=O)N3CCOCC3)ccc2N2CCOCC2)cc1O	L major viab 100.1 (no result: HSV replic up)
COc1ccccc1C(=O)N(CCC1CCCN1C)c1nc2ccccc2s1 (stereo not given)	L major viab 99.7
COc1ccc(OC)c(S(=O)(=O)NC2CCN(Cc3ccccc3)CC2)c1	none
Cc1cc(/C=C(\C#N)C(=O)NC2CCCCCC2)c(C)[nH]1	none
O=C(O)c1ccc(N/N=C/c2cccc(F)c2)cc1	L major viab 64.9
O=c1c2ccccc2nc(/C=C/c2ccc([N+](=O)[O-])cc2)n1CCCO	L major viab 60
Cc1ccc2nc(N(CCN(C)C)C(=O)/C=C/c3cccs3)sc2c1	L major viab 83 (no result: b-catenin transl)
COc1ccc2[nH]c(-c3cccc(F)c3)cc(=O)c2c1	none (no result: b-catenin transl)
COc1ccc(CC(=O)c2ccc(O)cc2O)cc1	none (no result: L major viab, MT stabilize HCS)
